Experimental data published in PMC4005002 (Anti-cancer drugs, 2013).
Values joined by “and” are separate entries in the source; they are usually repeats but may differ in a detail not shown here. Identical values can stand only once. Like-named read-outs stand apart in the source and are kept apart here. Values belong to the compound of their own block, whether it stands above or below them.

Experiments:
[1] = Tem pharmacokinetics in whole blood; format: in vivo, human; conditions: for AUC(0-t): 0 to 24 hours post dose
[2] = cited from earlier work; for median Cmax: children
[3] = tested on: pediatric patients with recurrent/refractory solid tumors; conditions: cited from earlier work
[4] = tested on: children and adolescents with refractory solid tumors; assay: Phase I dose escalation of Tem in combination with VPA: toxicity; format: in vivo
[5] = tested on: histone acetylation; conditions: cited from earlier work
[6] = tested on: acetylated H4; conditions: phase I study of VPA alone, half of the subjects; cited from earlier work
[7] = VPA serum/plasma levels during treatment; format: in vivo, human
[8] = tested on: HDAC activity in PBMC; assay: Histone H4 acetylation in peripheral blood mononuclear cells; format: in vivo, human; conditions: data from subject 6, VPA with Tem
Summary of the method: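 PBMC isolated on Ficoll and stored at −80 C. Extracts normalized to cell number were run on SDS-PAGE and blotted with rabbit anti-tetra-acetyl H4 (1:2000) and anti-pan-H4 (1:1000). Scanned blots were quantified.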

Compound: CO[C@H]1C[C@@H]2CC[C@@H](C)[C@@](O)(O2)C(=O)C(=O)N2CCCC[C@H]2C(=O)O[C@H]([C@H](C)C[C@@H]2CC[C@@H](OC(=O)C(C)(CO)CO)[C@H](OC)C2)CC(=O)[C@H](C)/C=C(\C)[C@@H](O)[C@@H](OC)C(=O)[C@H](C)C[C@H](C)/C=C/C=C/C=C/1C [Tem, Temsirolimus]
Peak Tem levels, range over patients ([1]; Tem 60 mg/m^2 dose level with VPA, both cycles): 757–1,220 ng/mL | Tmax ([1]; cycle 5, Tem 35 mg/m^2 IV weekly with VPA, median, N = 2): 30 min | Tmax ([1]; human, whole blood, iv, 35 mg/m^2): 39.6 min | AUC(0-t) ([1]; human, whole blood, iv, 35 mg/m^2, AUClast, cycle 1, Tem 35 mg/m^2 IV weekly with VPA, median, N = 3): 7550 ng·h/mL | AUC(0-t) ([1]; human, whole blood, iv, 60 mg/m^2, AUClast, cycle 1, Tem 60 mg/m^2 IV weekly with VPA, median, N = 2): 8330 ng·h/mL | half-life ([1]; human, whole blood, iv, T1/2, cycle 5, Tem 60 mg/m^2 IV weekly with VPA, N = 1): 504 min | median Cmax ([2]; Tem 25 mg/m^2 without VPA): 448 ng/mL | median Cmax ([2]; Tem 75 mg/m^2 without VPA): 442 ng/mL | Peak Tem levels, range ([2]; children who had received 75 mg/m^2 Tem without VPA): 369 to 630 ng/mL | MTD of Tem as single agent ([3]; pediatric study): more than 150 mg/m^2 IV/week | MTD of Tem alone ([3]; phase I pediatric study): 150 mg/m^2 | tolerable dose of Tem with VPA ([4]; IV weekly with VPA PO TID): 35 mg/m^2/week | MTD of Tem in combination with VPA ([4]; IV weekly, VPA doses dropped using fatigue as endpoint): 35 mg/m2/wk | dose of Tem well tolerated / likely MTD when combined with VPA ([4]; IV weekly, only 3 patients treated at this dose): 35 mg/m^2 | mucositis at the lower dose ([4]; human, in vivo): mucositis limited to grade 1 or 2, with the exception of one subject with grade 3

concentration at 24 h ([7]; human, plasma, oral): 52000 ng/mL | VPA level at grade 2 thrombocytopenia ([7]; one patient, resolved after holding VPA for 3 days): 56 µg/mL | VPA range ([7]; patient 1, Tem 60 mg/m^2): 26–72 (NA) mcg/mL | VPA range ([7]; patient 2, Tem 60 mg/m^2): 78 to 112 µg/mL | VPA range ([7]; patient 3, Tem 60 mg/m^2): <10 to 91 µg/mL | VPA range ([7]; patient 4, Tem 35 mg/m^2): 68 to 108 µg/mL | VPA range ([7]; patient 5, Tem 35 mg/m^2): 13 to 87 µg/mL | VPA range ([7]; patient 6, Tem 35 mg/m^2): 22 to 78 µg/mL | VPA level at the time of maximum symptoms (grade 3 bilateral plantar pain) ([7]; subject #5, beginning of 4th month of treatment): 87 µg/mL
Compound: CCCC(CCC)C(=O)O [VPA, Valproic Acid]
VPA levels needed before acetylation is significantly affected [5]: greater than 100 mcg/mL | VPA levels associated with increased acetylated H4 [6]: 55 to 100 µg/mL | VPA level at time of grade 3 toxicity ([7]; patient 2, Tem 60 mg/m^2): 85 µg/mL and 112 µg/mL | VPA level at time of grade 3 toxicity ([7]; patient 3, Tem 60 mg/m^2): 91 µg/mL | VPA level at time of grade 3 toxicity ([7]; patient 4, Tem 35 mg/m^2): 108 µg/mL | VPA level at time of grade 3 toxicity ([7]; patient 5, Tem 35 mg/m^2): 87 µg/mL | VPA level at time of grade 3 toxicity ([7]; patient 6, Tem 35 mg/m^2): 78 µg/mL | VPA levels with which toxicity seemed to correlate ([4]; Tem plus VPA): > 75 µg/mL | fatigue attributed to VPA ([4]; in vivo): dose-limiting fatigue | VPA plasma levels required to inhibit HDAC activity in PBMC [8]: > 70 µg/dL
